Assay results from different studies.
Protocols differ between the studies behind these lines.
ABL1 T315I non-phosphorylated: Tyrosine-protein kinase ABL1, non-phosphorylated (ABL1, Homo sapiens, UniProt P00519, T315I)
ABL1 H396P phosphorylated: Tyrosine-protein kinase ABL1, phosphorylated (ABL1, Homo sapiens, UniProt P00519, H396P)
ABL1 M351T phosphorylated: Tyrosine-protein kinase ABL1, phosphorylated (ABL1, Homo sapiens, UniProt P00519, M351T)
ABL1 non-phosphorylated: Tyrosine-protein kinase ABL1, non-phosphorylated (ABL1, Homo sapiens, UniProt P00519)
ABL1 phosphorylated: Tyrosine-protein kinase ABL1, phosphorylated (ABL1, Homo sapiens, UniProt P00519)
ABL1 F317L phosphorylated: Tyrosine-protein kinase ABL1, phosphorylated (ABL1, Homo sapiens, UniProt P00519, F317L)
ABL1 Q252H phosphorylated: Tyrosine-protein kinase ABL1, phosphorylated (ABL1, Homo sapiens, UniProt P00519, Q252H)
ABL1 Q252H non-phosphorylated: Tyrosine-protein kinase ABL1, non-phosphorylated (ABL1, Homo sapiens, UniProt P00519, Q252H)

| Structure (SMILES) | target | observed | technique | tested at | remaining binding |
| --- | --- | --- | --- | --- | --- |
| c1cncc(-c2cccc(Nc3nccc(NC4CCCCC4)n3)c2)c1 | ABL1 T315I non-phosphorylated | binding | competition with immobilised ligand | 10 µM | 79% |
| C[C@@H]1CCN(c2nccc(-c3cnn4ncccc34)n2)C1 | Tyrosine-protein kinase ABL1 (ABL1, Homo sapiens, UniProt P00519, Y253F) | binding |  | 1 µM | 88% |
| O=C(NCCCN1CCOCC1)c1ccc(Nc2nccc(-c3cc4ccccc4s3)n2)cc1 | ABL1 H396P phosphorylated | binding | competition with immobilised ligand | 1 µM | 61% |
| COc1ccnn2ncc(-c3ccnc(N(C)C)n3)c12 | Tyrosine-protein kinase ABL1 (ABL1, Homo sapiens, UniProt P00519, F317I) | binding |  | 1 µM | 82% |
| CO[C@@H](C)c1c(Nc2ccc([C@H](N(C)C(=O)C3CCS(=O)(=O)CC3)C(F)(F)F)cc2)cnc2cc(Cl)nn12 | ABL1 H396P phosphorylated | cell-free assay | competition with immobilised ligand | 1 µM | 100% |
| Nc1ncc2c(n1)-c1c([nH]c3ccc(C#CC4CC4)cc13)CCCC2 | ABL1 M351T phosphorylated | binding | competition with immobilised ligand | 1 µM | 95% |
| CN(CCCC(F)(F)F)c1nccc(-c2cnn3ncccc23)n1 | ABL1 non-phosphorylated | binding | competition with immobilised ligand | 1 µM | 76% |
| COc1cnc(Nc2cccc(S(N)(=O)=O)c2)nc1N1CCN(c2ccccc2)CC1 | ABL1 phosphorylated | binding | competition with immobilised ligand | 1 µM | 79% |
| COc1cccc(CNC(=O)c2nc3scc(COCc4ccc(C(=O)O)cc4)c3c(=O)[nH]2)c1 | ABL1 F317L phosphorylated | cell-free assay | competition with immobilised ligand | 1 µM | 87.2% |
| Cc1cnc(Nc2ccc(C(=O)N3CCC(N4CCCC4)CC3)cc2)nc1-c1cc2ccccc2s1 | ABL1 Q252H phosphorylated | binding | competition with immobilised ligand | 1 µM | 1.4% |
| C[C@H](c1ccc(F)cc1)N(Cc1cccc(C(=O)O)c1)C(=O)c1cnc2ccccc2c1 | ABL1 T315I non-phosphorylated | cell-free assay | competition with immobilised ligand | 1 µM | 85% |
| O=C(NCC1CCOCC1)c1n[nH]cc1NC(=O)c1c(F)cccc1F | ABL1 Q252H non-phosphorylated | binding | competition with immobilised ligand | 1 µM | 82% |
| CCOCCn1cc(C(=O)Nc2ccc(-n3nc(-c4cccnc4)cc3C(F)(F)F)cn2)ccc1=O | ABL1 F317L phosphorylated | cell-free assay | competition with immobilised ligand | 1 µM | 79% |
| O=C(c1ccc(Nc2ncc(Cl)c(-c3cc4ccccc4s3)n2)cc1)N1CCC(N2CCCC2)CC1 | ABL1 M351T phosphorylated | binding | competition with immobilised ligand | 1 µM | 12% |
| N[C@@H]1CCN(c2nccc(-c3cnn4ncccc34)n2)C1 | ABL1 non-phosphorylated | binding | competition with immobilised ligand | 1 µM | 100% |
| CCCOc1ccc([C@H]2[C@H](C(=O)O)[C@@H](c3ccc4c(c3)OCO4)CN2CC(=O)Nc2c(CC)cccc2CC)cc1 | Tyrosine-protein kinase ABL1, non-phosphorylated (ABL1, Homo sapiens, UniProt P00519, F317L) | cell-free assay | competition with immobilised ligand | 1 µM | 62% |
| CN(C)c1nccc(-c2cnc3ncccn23)n1 | ABL1 phosphorylated | binding |  | 1 µM | 57% |
| O=C(NCCCN1CCOCC1)c1ccc(Nc2ncc(Cl)c(-c3ccc(Cl)s3)n2)cc1 | ABL1 Q252H phosphorylated | binding | competition with immobilised ligand | 1 µM | 29% |
| CNC(=O)[C@@H]1CC[C@@H](n2c(-c3ccc4cnccc4c3)nc3ccc(C(=O)NCc4cccc(C(N)=O)c4)cc32)C1 | ABL1 Q252H non-phosphorylated | binding | competition with immobilised ligand | 1 µM | 87% |
| CO[C@H]1CC[C@H](CNc2ccc(S(=O)(=O)NC(=O)c3ccc(N4CCN(CC5=C(c6ccc(Cl)cc6)CC(C)(C)CC5)CC4)cc3Oc3cnc4[nH]ccc4c3)cc2[N+](=O)[O-])CC1 | ABL1 Q252H non-phosphorylated | cell-free assay | competition with immobilised ligand | 1 µM | 81% |
| COc1ncc2cc3ccccc3nc2c1C#N | ABL1 non-phosphorylated | cell-free assay | competition with immobilised ligand | 5 µM | 100% |
| O=C(c1ccc(Nc2nccc(-c3cc4ccccc4s3)n2)cc1)N1CCC(N2CCCC2)CC1 | ABL1 F317L phosphorylated | binding | competition with immobilised ligand | 1 µM | 100% |
| C[C@@H](c1ccc(-n2cnc3c(N)ncnc32)cc1)N1CCc2nn(C)c(Cc3ccccc3)c2C1=O | Tyrosine-protein kinase ABL1, non-phosphorylated (ABL1, Homo sapiens, UniProt P00519, F317I) | binding | competition with immobilised ligand | 0.1 µM | 40% |
